Results: ChEMBL document CHEMBL1154067, “Antiviral and cytotoxic activities of aminoarylazo compounds and aryltriazene derivatives” (Bioorg Med Chem, 2009)
Activity calls are given as the source filed them.

Experiments:
MT4 = assay: Cytotoxicity against human MT4 cells after 96 hrs by MTT assay; format: cell-based; conditions: mt4, 96 h
In short: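 Exponentially growing mock-infected MT-4 seeded at 1 × 10^5 cells/mL in RPMI-1640 with 10% FCS, penicillin and streptomycin. Incubated with or without serial compound dilutions at 37 °C, 5% CO2. Viability by MTT after 96 h. CC50 = concentration reducing viability 50%.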

[1] = Cytotoxicity against MDBK cells after 48 to 96 hrs by MTT assay; format: cell-based, Bos taurus; conditions: cattle, mdbk
In short: (§1)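 Mock-infected cells in maintenance medium, MDBK at 6 × 10^5 and BHK at 1 × 10^6 cells/mL initial density, with or without serial compound dilutions. Run in parallel with antiviral assays. Viability by MTT after 48–96 h at 37 °C, 5% CO2. CC50 = concentration reducing viability 50%.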

[2] = test system: Bovine viral diarrhea virus 1; assay: Antiviral activity against Bovine viral diarrhea virus infected in MDBK cells assessed as inhibition of virus-induced cytopathicity after 3 to 4 days by MTT assay; format: functional, organism-based; conditions: Bovine viral diarrhea virus isolates and strains
Yellow fever virus = assay: Antiviral activity against Yellow fever virus infected in BHK-21 cells assessed as inhibition of virus-induced cytopathicity after 3 to 4 days by MTT assay; format: functional, organism-based
[3] = test system: Mammalian orthoreovirus 1; assay: Antiviral activity against Reovirus-1 infected in BHK-21 cells assessed as inhibition of virus-induced cytopathicity after 3 to 4 days by MTT assay; format: functional, organism-based; conditions: Mammalian orthoreovirus 1, BHK-21
In short: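 BHK-21 cells seeded at 5 × 10^4 cells/well, grown overnight to confluent monolayers at 37 °C in 5% CO2, then infected at m.o.i. 0.01 in serum-free medium. One hour later, MEM Earle's with 1% final inactivated FCS added, with or without serial compound dilutions. Viability read by MTT after 3–4 days at 37 °C. EC50 is the concentration giving 50% protection from cytopathogenicity.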

Vero = assay: Cytotoxicity against african green monkey Vero 76 cells by crystal violet staining; format: cell-based; conditions: chlorocebus sabaeus, vero
In short: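 Mock-infected Vero 76 seeded at 4 × 10^5 cells/mL, run in parallel with plaque assays, with or without serial compound dilutions. Cell number of monolayers determined by crystal violet staining. CC50 = concentration reducing viable cell number 50%.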

Coxsackievirus B2 = assay: Antiviral activity against Coxsackie virus type B2 virus infected in african green monkey Vero-76 cells after 3 days by plaque reduction assay; format: functional, organism-based; conditions: Enterovirus B, Vero 76, 72 h
In short: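 Vero 76 cells seeded at 2 × 10^5 cells/well, grown overnight to confluence at 37 °C in 5% CO2, then infected at 50–100 PFU/well. Unadsorbed virus removed. Overlay of DMEM with 1% inactivated FCS and 0.75% methylcellulose, with or without serial compound dilutions. After 3 days at 37 °C, fixed and stained with crystal violet in PBS/50% ethanol; plaques counted. EC50 is the concentration reducing plaque number by 50%.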

[4] = test system: Respiratory syncytial virus; assay: Antiviral activity against Respiratory syncytial virus A2 infected in Vero-76 cells after 5 days by plaque reduction assay; format: functional, organism-based; conditions: human respiratory syncytial virus, A2, Vero 76, 120 h
Human alphaherpesvirus 1 = assay: Antiviral activity against HSV1 infected in Vero-76 cells after 3 days by plaque reduction assay; format: functional, organism-based; conditions: Human alphaherpesvirus 1, Vero 76, 72 h
[5] = Cytotoxicity against hamster BHK21 cells assessed as reduction in cell viability after 48 to 96 hrs by MTT assay; format: cell-based, Mesocricetus auratus, BHK-21; conditions: bhk-21; in short: as §1
Poliovirus 1 = assay: Antiviral activity against Human poliovirus 1 strain Sabin after 2 days by plaque reduction assay; format: functional; conditions: for EC50: Enterovirus C, 48 h
[6] = test system: Human immunodeficiency virus 1; assay: Antiviral activity against HIV1 infected in human MT4 cells assessed as inhibition of virus-induced cytopathicity after 4 days by MTT assay; format: functional, organism-based
[7] = test system: Vesicular stomatitis virus; assay: Antiviral activity against Vesicular stomatitis virus after 2 days by plaque reduction assay; format: functional, organism-based
Vaccinia virus = assay: Antiviral activity against Vaccinia virus after 3 days by plaque reduction assay; format: functional, organism-based; conditions: Orthopoxvirus vaccinia

Row | SMILES | CC50 (MT4) [µM] | CC50 [1] [µM] | EC50 [2] [µM] | EC50 (Yellow fever virus) [µM] | EC50 [3] [µM] | CC50 (Vero) [µM] | EC50 (Coxsackievirus B2) [µM] | EC50 [4] [µM] | EC50 (Human alphaherpesvirus 1) [µM] | CC50 [5] [µM] | Activity (Poliovirus 1) | inhibition [6] | Activity [7] | Activity (Vaccinia virus) | EC50 (Poliovirus 1) [µM]
1 | CN(C)CCCNc1ccc(/N=N/c2ccc([N+](=O)[O-])cc2)cc1 | 19 | > 100 | > 100 | > 100 | > 100 | 60 | > 60 | > 60 | > 60 | > 100 | inactive | inactive | inactive | inactive | –
2 | O=[N+]([O-])c1cccc(/N=N/Nc2ccccc2)c1 | 40 | 94 | 19 | > 38 | > 38 | 33 | > 33 | > 33 | > 33 | 38 | – | inactive | inactive | inactive | > 33
3 | CN(C)CCCN(/N=N/c1ccccc1)c1ccccc1 | 33 | 95 | ≥ 95 | > 50 | > 50 | 35 | 6 | > 35 | 12 | 50 | – | inactive | inactive | inactive | > 35
4 | FC(F)(F)c1cccc(N/N=N/c2ccccc2)c1 | > 100 | > 100 | > 100 | ≥ 100 | > 100 | 15 | 8 | 3 | > 15 | > 100 | – | inactive | inactive | inactive | > 15
5 | CN(C)CCCN(/N=N/c1c(F)cccc1F)c1ccccc1 | 23 | 45 | > 45 | 20 | > 52 | 25 | 9 | ≥ 25 | 12 | 52 | – | inactive | inactive | inactive | > 25
6 | Fc1ccc(F)c(/N=N/Nc2ccccc2)c1 | 100 | > 100 | > 100 | > 100 | > 100 | 80 | 12 | 10 | 55 | > 100 | – | inactive | inactive | inactive | > 80
7 | CN(C)CCCN(/N=N/c1cc(F)ccc1F)c1ccccc1 | 13 | 25 | > 25 | > 25 | > 25 | 7 | > 7 | > 7 | > 7 | 25 | – | inactive | inactive | inactive | > 7
8 | Fc1ccc(/N=N/c2ccc(NC[C@@H]3CCCN4CCCC[C@H]34)c3c2CCCC3)c(F)c1 | 51 | 11 | > 11 | > 9 | > 9 | 15 | > 15 | > 15 | > 15 | 9 | inactive | inactive | inactive | inactive | –
9 | CN(C)CCCN(/N=N/c1ccc([N+](=O)[O-])cc1)c1ccccc1 | 20 | 39 | ≥ 39 | ≥ 36 | > 36 | 40 | > 40 | > 40 | > 40 | 36 | – | inactive | inactive | inactive | > 40
